Results of several laboratories.
Lines come from different studies, so protocols differ.
ABCB1: ATP-dependent translocase ABCB1 (ABCB1, Homo sapiens, UniProt P08183)
SLC47A2: Multidrug and toxin extrusion protein 2 (SLC47A2, Homo sapiens, UniProt Q86VL8)

Structure (SMILES)	target	test	test system	setting	endpoint	value
C[C@H]1O[C@@H](O[C@H]2[C@@H](O)C[C@H](O[C@H]3[C@@H](O)C[C@H](O[C@H]4CC[C@@]5(C)[C@H](CC[C@@H]6[C@@H]5C[C@@H](O)[C@]5(C)[C@@H](C7=CC(=O)OC7)CC[C@]65O)C4)O[C@@H]3C)O[C@@H]2C)C[C@H](O)[C@@H]1O	ABCB1	–	human, plasma	oral, 0.5 mg	half-life	42.5 h
O=C(O)CSc1nnc(Br)n1-c1ccc(C2CC2)c2ccccc12	SLC47A2	transporter uptake, inhibitor	HEK293	100 µM, 2 min	inhibition	-9%
Cc1ccc(C(=O)N2CCOC[C@H]2Cc2cccc(-n3nccn3)c2)c(-n2nccn2)c1	Cytochrome P450 2A6 (CYP2A6, Homo sapiens, UniProt P11509)	enzyme activity, inhibitor	human, liver microsomes	100 µM	inhibition	19%
CC1(C)CCC2(CC1)N[C@@H](C(=O)N[C@@H]1CC[C@@H](C(N)=O)OC1)[C@H](c1ccnc(Cl)c1F)[C@]21C(=O)Nc2cc(Cl)ccc21	ABCB1	–	Caco-2	1 µM, 2 h	efflux ratio	16.1
COCCc1ccc(OCC(O)CNC(C)C)cc1 (stereo not shown)	ABCB1	–	MDCK-MDR1	5 µM	Papp A→B	32.1 ×10⁻⁶ cm/s
CC[C@H](C)C(=O)N1CCC(NC(=O)Nc2ccc(OC(F)(F)F)c(F)c2)CC1	ABCB1	transporter efflux, inhibitor, fluorescence	–	10 µM	inhibition	< 25%
C=C[C@H]1C[N@@]2CC[C@H]1C[C@@H]2[C@@H](O)c1ccnc2ccc(OC)cc12	ABCB1	–	MDCK-MDR1	5 µM	Papp A→B	13.1 ×10⁻⁶ cm/s
CN(C(=O)n1cnc(-c2ccc[n+]([O-])c2)c1)C1CCCCC1	SLC47A2	transporter uptake, inhibitor	MDCK-II	0.3 µg/mL	inhibition	12%
C[C@]12CCCN1CC1=NNC(=O)c3cc(F)cc4[nH]c2c1c34	ABCB1	–	MDCK-MDR1	10 µM	Papp A→B	25.5 ×10⁻⁶ cm/s
Cc1cc(Nc2ncnc3ccc(NC4=NC(C)(C)CO4)cc23)ccc1Oc1ccn2ncnc2c1	ABCB1	–	MDCK-MDR1, Caco-2	1 µM, 1 h, pH 7.4	efflux ratio	9.48
